Laboratory results reported in ChEMBL document CHEMBL1133216, “Synthesis and structure-activity relationships of novel fungal chitin synthase inhibitors” (Bioorg Med Chem Lett, 2000).
In brackets after ≈: the same amount, converted by molar mass. Several values for one entry are separate records, joined by “and”; a condition that tells them apart may be missing. Equal entries are not always repeated.

Assays:
Candida albicans [1] = assay: In vitro antifungal activity against Candida albicans CY 1002; assay type: functional, organism-based
Chitin synthase 1 = Chitin synthase 1 (Candida albicans, UniProt P23316); assay: Inhibitory of Candida albicans chitin synthase 1
Chain of Chitin synthase 1 (P23316 whole entry): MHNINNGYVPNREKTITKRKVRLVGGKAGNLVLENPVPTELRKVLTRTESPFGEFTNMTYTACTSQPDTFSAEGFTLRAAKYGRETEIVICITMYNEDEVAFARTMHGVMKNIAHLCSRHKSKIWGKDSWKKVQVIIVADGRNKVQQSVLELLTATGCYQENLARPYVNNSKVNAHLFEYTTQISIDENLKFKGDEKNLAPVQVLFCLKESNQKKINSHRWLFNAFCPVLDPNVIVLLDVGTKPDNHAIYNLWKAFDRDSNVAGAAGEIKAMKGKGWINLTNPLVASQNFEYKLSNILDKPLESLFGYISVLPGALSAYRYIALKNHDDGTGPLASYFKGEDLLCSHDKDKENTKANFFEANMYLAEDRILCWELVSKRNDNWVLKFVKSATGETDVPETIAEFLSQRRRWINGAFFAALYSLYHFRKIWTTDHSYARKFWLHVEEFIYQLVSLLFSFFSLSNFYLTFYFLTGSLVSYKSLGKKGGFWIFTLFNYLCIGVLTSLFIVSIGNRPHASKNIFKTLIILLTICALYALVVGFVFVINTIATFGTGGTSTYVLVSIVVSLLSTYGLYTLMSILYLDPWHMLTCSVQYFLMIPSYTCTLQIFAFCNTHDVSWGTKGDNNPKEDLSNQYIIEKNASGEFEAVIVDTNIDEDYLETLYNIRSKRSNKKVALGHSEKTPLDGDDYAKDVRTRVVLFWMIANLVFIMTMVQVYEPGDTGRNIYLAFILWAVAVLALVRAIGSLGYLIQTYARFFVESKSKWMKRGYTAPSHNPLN

Mus musculus [2] = assay: In vivo antifungal activity was evaluated in target organ kidney assay (TOKA) in mice infected with Candida albicans CY 10025 X 10e5 cell after intravenous administration of compound at 5 mg/kg; assay type: functional
Outline: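 Systemic candidiasis in mice, target organ kidney assay: infection with 5 × 10^5 cells/mouse, compound given iv at 0, 2 and 4 h post-infection in 5% DMSO-5% PEG300-30% HPCD. Kidney CFU counted; T/C = treated CFU/control CFU × 100.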

Aspergillus fumigatus = assay: In vitro antifungal activity of compound was tested against Aspergillus fumigatus CF1003
Cryptococcus neoformans [3] = assay: In vitro antifungal activity of compound was tested against Cryptococcus neoformans CY 1057
Pichia kudriavzevii = assay: In vitro antifungal activity against Candida krusei CY 1191; assay type: functional, organism-based
Candida tropicalis = assay: In vitro antifungal activity of compound was tested against Candida tropicalis CY 1038; assay type: functional, organism-based
Candida albicans [4] = assay: In vitro antifungal activity against Candida albicans CY 1124; assay type: functional, organism-based
Cryptococcus neoformans [5] = assay: In vitro antifungal activity of compound was tested against Cryptococcus neoformans CY 1059
Nakaseomyces glabratus = assay: In vitro antifungal activity against Candida glabrata CY 1014; assay type: functional, organism-based
Candida albicans [6] = assay: In vitro antifungal activity against Candida albicans CY 1003; assay type: functional, organism-based
Candida albicans [7] = assay: In vitro antifungal activity against Candida albicans CY 3003; assay type: functional, organism-based
Candida parapsilosis = assay: In vitro antifungal activity of compound was tested against Candida parapsilosis CY 1028; assay type: functional, organism-based; settings: Lodderomyces parapsilosis
Candida albicans [8] = assay: In vitro antifungal activity against […] CY 1057; assay type: functional, organism-based
Mus musculus [9] = assay: In vivo antifungal activity was evaluated in target organ kidney assay (TOKA) in mice infected with Candida albicans CY 10025 X 10e5 cell after intravenous administration of compound at 1 mg/kg; assay type: functional
Outline: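 Systemic candidiasis in mice, infected with C. albicans CY1002 at 5 × 10^5 cells/mouse. Dosed iv at 0, 2 and 4 h after infection: 5 mg/kg in 5% DMSO 5% PEG300-30% HPCD, comparator azole at 1 mg/kg. Kidney CFU counted; T/C = treated CFU/control CFU × 100.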

Candida albicans [10] = assay: In vitro antifungal activity against Aspergillus fumigatus CF 1003; assay type: functional, organism-based

| SMILES | IC50 (Candida albicans [1]) | IC50 (Chitin synthase 1) | also measured |
| --- | --- | --- | --- |
| CC(C)(C)C#C/C=C/CNc1cccc2nc(O)ccc12 | 3.3 µg/mL (≈ 11.8 µM) | 71.3 nM and 70 nM | – |
| CCCCN(C/C=C/C#CC(C)(C)C)c1cccc2c1CCC(=O)N2 | > 200 µg/mL | 0.35 nM | – |
| CN(CC#CC#CC(C)(C)O)c1cccc2c1CCC(=O)N2 | > 200 µg/mL | 213 nM | – |
| CC(C)(C)C#C/C=C/CNc1cccc2oc(=O)ccc12 | – | 12000 nM | – |
| CN(CC#CC#Cc1ccccc1)c1cccc2c1CCC(=O)N2 | > 200 µg/mL | 13700 nM | – |
| CC(C)(C)C#C/C=C/CN(Cc1ccccc1)c1cccc2c1CCC(=O)N2 | > 200 µg/mL | 54 nM | – |
| CN(CC#CC#CC(C)(C)C)c1cccc2c1CC(O)C(=O)N2 (stereo not drawn) | 0.13 µg/mL (≈ 0.419 µM) | 3 nM | T/C (Mus musculus [2]): 39%; IC50 (Aspergillus fumigatus): 82 µg/mL (≈ 264 µM); IC50 (Cryptococcus neoformans [3]): > 200 µg/mL |
| CCOP(=O)(OCC)OC1Cc2c(cccc2N(C)CC#CC#CC(C)(C)C)NC1=O (stereo not drawn) | 2.1 µg/mL (≈ 4.7 µM) | 0.76 nM | IC50 (Aspergillus fumigatus): 21 µg/mL (≈ 47 µM); IC50 (Cryptococcus neoformans [3]): 0.23 µg/mL (≈ 0.515 µM) |
| COC(C)(C)C#CC#CCN(C)c1cccc2c1CCC(=O)N2 | 3.5 µg/mL (≈ 11.3 µM) | 1030 nM | – |
| CC(C)(C)CCCCCNc1cccc2[nH]c(=O)ccc12 | – | > 350000 nM | – |
| CC(C)(C)C#C/C=C/CN(c1cccc2c1CCC(=O)N2)S(C)(=O)=O | > 200 µg/mL | 391 nM | – |
| CN(CC#CC#CC(C)(C)C)c1cccc2c1CC(N)C(=O)N2 (stereo not drawn) | 20 µg/mL (≈ 64.6 µM) | 12.3 nM | T/C (Mus musculus [2]): 23%; IC50 (Aspergillus fumigatus): 35 µg/mL (≈ 113 µM); IC50 (Cryptococcus neoformans [3]): 15 µg/mL (≈ 48.5 µM) |
| CC(C)[C@@H](N)C(=O)OC1Cc2c(cccc2N(C)CC#CC#CC(C)(C)C)NC1=O (stereo partly drawn) | 1.3 µg/mL (≈ 3.17 µM) | 14.9 nM | T/C (Mus musculus [2]): 15%; IC50 (Aspergillus fumigatus): 19 µg/mL (≈ 46.4 µM); IC50 (Cryptococcus neoformans [3]): 16 µg/mL (≈ 39.1 µM) |
| CC(=O)Nc1cccc(NC/C=C/C#CC(C)(C)C)c1 | – | 1000 nM | – |
| CC(C)(C)C#C/C=C/CNCc1ccc(O)nc1 | – | 211000 nM | – |
| CC(C)(C)C#C/C=C/CNc1cccc2c1CCC(=O)N2 | > 200 µg/mL | 70.9 nM | – |

| SMILES | IC50 (Candida albicans [1]) | IC50 (Chitin synthase 1) | also measured |
| --- | --- | --- | --- |
| CCC#CC#CCN(C)c1cccc2c1CCC(=O)N2 | 200 µg/mL (≈ 751 µM) | 7.88 nM | – |
| CC(C)N(C/C=C/C#CC(C)(C)C)c1cccc2c1CCC(=O)N2 | > 200 µg/mL | 1.23 nM | – |
| CN(C/C=C/C#CC(C)(C)C)c1cccc2c1CCC(=O)N2 | 0.19 µg/mL (≈ 0.641 µM) | 2.77 nM | – |
| CN(CCCC#CC(C)(C)C)c1cccc2c1CCC(=O)N2 | > 200 µg/mL | 8.95 nM | – |
| CCCCCN(C/C=C/C#CC(C)(C)C)c1cccc2c1CCC(=O)N2 | > 200 µg/mL | 1.1 nM | – |
| CN(CC#CC#CC(C)(C)C)c1cccc2c1CCC(=O)N2 | 0.07 µg/mL (≈ 0.238 µM) | 0.14 nM | IC50 (Pichia kudriavzevii): 0.31 µg/mL (≈ 1.05 µM); IC50 (Candida tropicalis): 0.07 µg/mL (≈ 0.238 µM); IC50 (Candida albicans [4]): 0.17 µg/mL (≈ 0.577 µM); IC50 (Cryptococcus neoformans [5]): > 200 µg/mL; IC50 (Nakaseomyces glabratus): 0.47 µg/mL (≈ 1.6 µM); IC50 (Candida albicans [6]): 0.1 µg/mL (≈ 0.34 µM); T/C (Mus musculus [2]): 34%; IC50 (Aspergillus fumigatus): 43 µg/mL (≈ 146 µM); IC50 (Candida albicans [7]): 0.09 µg/mL (≈ 0.306 µM); IC50 (Candida parapsilosis): 0.5 µg/mL (≈ 1.7 µM) |
| CCCN(C/C=C/C#CC(C)(C)C)c1cccc2c1CCC(=O)N2 | > 200 µg/mL | 0.68 nM | – |
| CCN(C/C=C/C#CC(C)(C)C)c1cccc2c1CCC(=O)N2 | 0.27 µg/mL (≈ 0.87 µM) | 0.9 nM | – |
| Cn1c(=O)ccc2c(NC/C=C/C#CC(C)(C)C)cccc21 | – | 16000 nM | – |
| CN(C/C=C\C#CC(C)(C)C)c1cccc2c1CCC(=O)N2 | 95 µg/mL (≈ 320 µM) | 13.2 nM | – |
| CC(=O)N(C/C=C/C#CC(C)(C)C)c1cccc2c1CCC(=O)N2 | > 200 µg/mL | 775 nM | – |
| CC(C)(C)C#C/C=C/CNc1cccc2ncccc12 | – | 4500 nM | – |
| CN(Cc1ccc(C#CC(C)(C)C)cc1)c1cccc2c1CCC(=O)N2 | > 200 µg/mL | 7.22 nM | – |
| OC(Cn1cncn1)(Cn1cncn1)c1ccc(F)cc1F [FLUCONAZOLE] | 1.2 µg/mL (≈ 3.92 µM) | – | IC50 (Candida albicans [8]): 3.4 µg/mL (≈ 11.1 µM); T/C (Mus musculus [9]): 38%; IC50 (Candida albicans [10]): 50 µg/mL (≈ 163 µM) |
| C[C@@H]([C@H](N)C(=O)N[C@H](C(=O)O)[C@H]1O[C@@H](n2ccc(=O)[nH]c2=O)[C@H](O)[C@@H]1O)[C@H](O)c1ccc(O)cn1 [NIKKOMYCIN] | 12 µg/mL (≈ 24.2 µM) | 3200 nM | IC50 (Pichia kudriavzevii): > 200 µg/mL; IC50 (Candida tropicalis): 73 µg/mL (≈ 147 µM); IC50 (Candida albicans [4]): 15 µg/mL (≈ 30.3 µM); IC50 (Cryptococcus neoformans [5]): > 200 µg/mL; IC50 (Nakaseomyces glabratus): > 200 µg/mL; IC50 (Candida albicans [6]): 81 µg/mL (≈ 163 µM); IC50 (Aspergillus fumigatus): 11 µg/mL (≈ 22.2 µM); IC50 (Candida albicans [7]): 7 µg/mL (≈ 14.1 µM); IC50 (Candida parapsilosis): 13 µg/mL (≈ 26.2 µM) |
